According to ChEMBL document CHEMBL1806444, “Synthesis of new chalcone derivatives bearing 2,4-thiazolidinedione and benzoic acid moieties as potential anti-bacterial agents” (2011):
In brackets after ≈: the same amount, converted by molar mass.

How the values were obtained:
Type in all cases: functional
[1] = system: Escherichia coli; assay: Antibacterial activity against 10^5 CFU/mL Escherichia coli 1356 assessed as inhibition of bacterial growth after 24 hrs by microtiter enzyme-linked immunosorbent assay; conditions: Escherichia coli, 1356, 24 h
[2] = system: Staphylococcus aureus; assay: Antibacterial activity against 10^5 CFU/mL Staphylococcus aureus RN4220 assessed as inhibition of bacterial growth after 24 hrs by microtiter enzyme-linked immunosorbent assay; conditions: RN4220, 24 h
[3] = system: Escherichia coli; assay: Antibacterial activity against 10^5 CFU/mL Escherichia coli 1682 assessed as inhibition of bacterial growth after 24 hrs by microtiter enzyme-linked immunosorbent assay; conditions: Escherichia coli, 1682, 24 h
[4] = system: Staphylococcus aureus; assay: Antibacterial activity against 10^5 CFU/mL Staphylococcus aureus KCTC 503 assessed as inhibition of bacterial growth after 24 hrs by microtiter enzyme-linked immunosorbent assay; conditions: KCTC 503, 24 h
[5] = system: Staphylococcus aureus; assay: Antibacterial activity against 10^5 CFU/mL methicillin-resistant Staphylococcus aureus CCARM 3167 assessed as inhibition of bacterial growth after 24 hrs by microtiter enzyme-linked immunosorbent assay; conditions: CCARM 3167, 24 h
Procedure, shortened: (§1)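 Broth microdilution MIC. Bacteria grown to mid-log phase in Mueller-Hinton broth, diluted 1000-fold, and inoculated at 10⁵ CFU/mL in MHB, 0.2 mL/well in 96-well plates. Compounds dissolved in DMSO, final DMSO not exceeding 0.05%, in serial dilutions. Oxacillin and norfloxacin served as positive controls. MIC is the lowest concentration giving complete growth inhibition after 24 h at 37 °C.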

[6] = system: Staphylococcus aureus; assay: Antibacterial activity against 10^5 CFU/mL quinolone-resistant Staphylococcus aureus CCARM 3505 assessed as inhibition of bacterial growth after 24 hrs by microtiter enzyme-linked immunosorbent assay; conditions: CCARM 3505, 24 h; procedure, shortened: as §1
[7] = system: Staphylococcus aureus; assay: Antibacterial activity against 10^5 CFU/mL methicillin-resistant Staphylococcus aureus CCARM 3506 assessed as inhibition of bacterial growth after 24 hrs by microtiter enzyme-linked immunosorbent assay; conditions: CCARM 3506, 24 h; procedure, shortened: as §1
[8] = system: Staphylococcus aureus; assay: Antibacterial activity against 10^5 CFU/mL quinolone-resistant Staphylococcus aureus CCARM 3519 assessed as inhibition of bacterial growth after 24 hrs by microtiter enzyme-linked immunosorbent assay; conditions: CCARM 3519, 24 h; procedure, shortened: as §1
[9] = system: Staphylococcus aureus; assay: Ratio of oxacillin MIC to compound MIC for methicillin-resistant Staphylococcus aureus CCARM 3506
[10] = system: Staphylococcus aureus; assay: Ratio of Norfloxacin MIC to compound MIC for methicillin-resistant Staphylococcus aureus CCARM 3506
[11] = system: Staphylococcus aureus; assay: Ratio of Norfloxacin MIC to compound MIC for methicillin-resistant Staphylococcus aureus CCARM 3167
[12] = system: Staphylococcus aureus; assay: Ratio of oxacillin MIC to compound MIC for methicillin-resistant Staphylococcus aureus CCARM 3167

SMILES: O=C(O)c1ccc(CN2C(=O)S/C(=C\c3ccc(/C=C/C(=O)c4ccc(Cl)cc4Cl)cc3)C2=O)cc1
- MIC [1]: > 64 µg/mL
- MIC [2]: > 64 µg/mL
- MIC [3]: > 64 µg/mL
- MIC [4]: > 64 µg/mL

SMILES: O=C(O)c1ccc(CN2C(=O)S/C(=C\c3ccc(/C=C/C(=O)c4ccccc4F)cc3)C2=O)cc1
- MIC [1]: > 64 µg/mL
- MIC [2]: > 64 µg/mL
- MIC [3]: > 64 µg/mL
- MIC [4]: > 64 µg/mL

SMILES: O=C(O)c1ccc(CN2C(=O)S/C(=C\c3ccc(/C=C/C(=O)c4ccc(F)cc4)cc3)C2=O)cc1
- MIC [1]: > 64 µg/mL
- MIC [2]: > 64 µg/mL
- MIC [3]: > 64 µg/mL
- MIC [4]: > 64 µg/mL

SMILES: O=C(O)c1ccc(CN2C(=O)S/C(=C\c3ccc(/C=C/C(=O)c4ccccc4Cl)cc3)C2=O)cc1
- MIC [5]: 1 µg/mL (≈ 1.98 µM)
- MIC [1]: > 64 µg/mL
- MIC [2]: 1 µg/mL (≈ 1.98 µM)
- MIC [6]: 2 µg/mL (≈ 3.97 µM)
- MIC [3]: > 64 µg/mL
- MIC [7]: 1 µg/mL (≈ 1.98 µM)
- MIC [8]: 2 µg/mL (≈ 3.97 µM)
- MIC [4]: 2 µg/mL (≈ 3.97 µM)

SMILES: O=C(O)c1ccc(CN2C(=O)S/C(=C\c3ccc(/C=C/C(=O)c4cccc(Cl)c4)cc3)C2=O)cc1
- MIC [1]: > 64 µg/mL
- MIC [2]: > 64 µg/mL
- MIC [3]: > 64 µg/mL
- MIC [4]: > 64 µg/mL

SMILES: O=C(O)c1ccc(CN2C(=O)S/C(=C\c3ccc(/C=C/C(=O)c4ccc(Cl)cc4)cc3)C2=O)cc1
- MIC [1]: > 64 µg/mL
- MIC [2]: > 64 µg/mL
- MIC [3]: > 64 µg/mL
- MIC [4]: > 64 µg/mL

SMILES: O=C(O)c1ccc(CN2C(=O)S/C(=C\c3ccc(/C=C/C(=O)c4ccccc4Br)cc3)C2=O)cc1
- MIC [5]: 1 µg/mL (≈ 1.82 µM)
- MIC [1]: > 64 µg/mL
- MIC [2]: 2 µg/mL (≈ 3.65 µM)
- MIC [6]: 2 µg/mL (≈ 3.65 µM)
- MIC [3]: > 64 µg/mL
- MIC [7]: 1 µg/mL (≈ 1.82 µM)
- MIC [8]: 2 µg/mL (≈ 3.65 µM)
- MIC [4]: 4 µg/mL (≈ 7.29 µM)

SMILES: O=C(O)c1ccc(CN2C(=O)S/C(=C\c3ccc(/C=C/C(=O)c4cccc(Br)c4)cc3)C2=O)cc1
- MIC [1]: > 64 µg/mL
- MIC [2]: > 64 µg/mL
- MIC [3]: > 64 µg/mL
- MIC [4]: > 64 µg/mL

SMILES: O=C(O)c1ccc(CN2C(=O)S/C(=C\c3ccc(/C=C/C(=O)c4ccc(Br)cc4)cc3)C2=O)cc1
- MIC [1]: > 64 µg/mL
- MIC [2]: > 64 µg/mL
- MIC [3]: > 64 µg/mL
- MIC [4]: > 64 µg/mL

SMILES: COc1ccccc1C(=O)/C=C/c1ccc(/C=C2\SC(=O)N(Cc3ccc(C(=O)O)cc3)C2=O)cc1
- MIC [5]: 2 µg/mL (≈ 4 µM)
- MIC [1]: > 64 µg/mL
- MIC [2]: 2 µg/mL (≈ 4 µM)
- MIC [6]: 4 µg/mL (≈ 8.01 µM)
- MIC [3]: > 64 µg/mL
- MIC [7]: 2 µg/mL (≈ 4 µM)
- MIC [8]: 2 µg/mL (≈ 4 µM)
- MIC [4]: 4 µg/mL (≈ 8.01 µM)

SMILES: COc1cccc(C(=O)/C=C/c2ccc(/C=C3\SC(=O)N(Cc4ccc(C(=O)O)cc4)C3=O)cc2)c1
- MIC [1]: > 64 µg/mL
- MIC [2]: > 64 µg/mL
- MIC [3]: > 64 µg/mL
- MIC [4]: > 64 µg/mL

SMILES: COc1ccc(C(=O)/C=C/c2ccc(/C=C3\SC(=O)N(Cc4ccc(C(=O)O)cc4)C3=O)cc2)cc1
- MIC [1]: > 64 µg/mL
- MIC [2]: > 64 µg/mL
- MIC [3]: > 64 µg/mL
- MIC [4]: > 64 µg/mL

SMILES: O=C(O)c1ccc(CN2C(=O)S/C(=C\c3ccc(/C=C/C(=O)c4ccccc4O)cc3)C2=O)cc1
- MIC [1]: > 64 µg/mL
- MIC [2]: > 64 µg/mL
- MIC [3]: > 64 µg/mL
- MIC [4]: > 64 µg/mL

SMILES: O=C(O)c1ccc(CN2C(=O)S/C(=C\c3ccc(/C=C/C(=O)c4cccc(O)c4)cc3)C2=O)cc1
- MIC [5]: 1 µg/mL (≈ 2.06 µM)
- MIC [1]: > 64 µg/mL
- MIC [2]: 2 µg/mL (≈ 4.12 µM)
- MIC [6]: 2 µg/mL (≈ 4.12 µM)
- MIC [3]: > 64 µg/mL
- MIC [7]: 1 µg/mL (≈ 2.06 µM)
- MIC [8]: 2 µg/mL (≈ 4.12 µM)
- MIC [4]: 4 µg/mL (≈ 8.24 µM)

SMILES: O=C(O)c1ccc(CN2C(=O)S/C(=C\c3ccc(/C=C/C(=O)c4ccc(O)cc4)cc3)C2=O)cc1
- MIC [1]: > 64 µg/mL
- MIC [2]: > 64 µg/mL
- MIC [3]: > 64 µg/mL
- MIC [4]: > 64 µg/mL

SMILES: COC(=O)c1ccc(CN2C(=O)S/C(=C\c3ccc(/C=C/C(=O)c4ccc(O)cc4)cc3)C2=O)cc1
- MIC [1]: > 64 µg/mL
- MIC [2]: > 64 µg/mL
- MIC [3]: > 64 µg/mL
- MIC [4]: > 64 µg/mL

SMILES: O=C(O)c1ccc(CN2C(=O)S/C(=C\c3ccc(/C=C/C(=O)c4ccccc4)cc3)C2=O)cc1
- Ratio [9]: 64
- MIC [5]: 1 µg/mL (≈ 2.13 µM)
- Ratio [10]: 8
- MIC [1]: > 64 µg/mL
- MIC [2]: 1 µg/mL (≈ 2.13 µM)
- MIC [6]: 2 µg/mL (≈ 4.26 µM)
- Ratio [11]: 8
- Ratio [12]: 64
- MIC [3]: > 64 µg/mL
- MIC [7]: 0.5 µg/mL (≈ 1.06 µM)
- MIC [8]: 2 µg/mL (≈ 4.26 µM)
- MIC [4]: 2 µg/mL (≈ 4.26 µM)

SMILES: COC(=O)c1ccc(CN2C(=O)S/C(=C\c3ccc(/C=C/C(=O)c4ccc(OC)cc4)cc3)C2=O)cc1
- MIC [1]: > 64 µg/mL
- MIC [2]: > 64 µg/mL
- MIC [3]: > 64 µg/mL
- MIC [4]: > 64 µg/mL

SMILES: CCn1cc(C(=O)O)c(=O)c2cc(F)c(N3CCNCC3)cc21 [NORFLOXACIN]
- MIC [5]: 8 µg/mL (≈ 25.1 µM)
- MIC [1]: 16 µg/mL (≈ 50.1 µM)
- MIC [2]: 2 µg/mL (≈ 6.26 µM)
- MIC [6]: > 64 µg/mL
- MIC [3]: 16 µg/mL (≈ 50.1 µM)
- MIC [7]: 4 µg/mL (≈ 12.5 µM)
- MIC [8]: > 64 µg/mL
- MIC [4]: 2 µg/mL (≈ 6.26 µM)

SMILES: Cc1onc(-c2ccccc2)c1C(=O)N[C@@H]1C(=O)N2[C@@H]1SC(C)(C)[C@@H]2C(=O)O [OXACILLIN]
- MIC [5]: > 64 µg/mL
- MIC [1]: > 64 µg/mL
- MIC [2]: 1 µg/mL (≈ 2.49 µM)
- MIC [6]: 1 µg/mL (≈ 2.49 µM)
- MIC [3]: > 64 µg/mL
- MIC [7]: > 64 µg/mL
- MIC [8]: 1 µg/mL (≈ 2.49 µM)
- MIC [4]: 1 µg/mL (≈ 2.49 µM)
